Reference: ChEMBL document CHEMBL5390255, “Expanding the squaramide library as mycobacterial ATP synthase inhibitors: Innovative synthetic pathway and biological evaluation” (Bioorg Med Chem, 2023)
≈ marks a conversion by molar mass, not a printed value. Calls of active or inactive are those of the source. No cut-off for these calls is given here.

Tests used:
[1] = test system: Mycobacterium tuberculosis; assay: Antibacterial activity against Mycobacterium tuberculosis H37Ra assessed as bacterial growth inhibition incubated for 7 days by broth microdilution method; type: functional; details: time 7 day
Method in brief: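 H37Ra-Lux luminescent broth microdilution. Cultures in 7H9/OADC/tyloxapol/glycerol at 1x10⁴ RLU/well. 2-fold nine-point dilution from final 100 µM, DMSO ≤0.5%, in triplicate, with bedaquiline reference. Incubated 7 days at 37 °C; luminescence read after n-decanal injection. MIC90 from variable-slope four-parameter nonlinear regression.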

[2] = Cytotoxicity against mouse RAW264.7 cells assessed as reduction of cell viability incubated for 72 hrs by Cell Titer-Glo assay; type: toxicity, cell-based
[3] = Octanol/water partition coefficient log P of the compound; type: physicochemical
Method in brief: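 Calculated by Chemaxon as log n-octanol/water partition coefficient, not measured.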

[4] = test system: Mycobacterium tuberculosis; assay: Antibacterial activity against Mycobacterium tuberculosis H37Rv assessed as bacterial growth inhibition by resazurin staining based broth micro-dilution assay; type: functional
[5] = target: ATP synthase; assay: Inhibition of Mycobacterium tuberculosis H37Rv ATP synthase by luminometer analysis; type: protein-complex assay
[6] = test system: Mycobacterium tuberculosis; assay: Synergistic antibacterial activity against Mycobacterium tuberculosis H37Ra assessed as fractional inhibitory concentration index at 2 times MIC measured after 7 days in presence of clofazimine by checkerboard microdilution assay; type: functional; details: time 7 day
Method in brief: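 Checkerboard with H37Ra-Lux, in triplicate. Squaramide 2-fold dilutions from 2x MIC across columns; clofazimine 2-fold dilutions from 2x MIC down rows. Luminescence read at 7 days. FICI calculated as A/MIC A + B/MIC B.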

[7] = test system: Mycobacterium tuberculosis; assay: Bactericidal activity against Mycobacterium tuberculosis H37Ra assessed as bacterial growth inhibition incubated for 3 to 4 weeks by broth microdilution method; type: functional; details: time 3-4 weeks
Method in brief: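 MBC: same H37Ra-Lux microdilution setup as the MIC assay. At 14 days, 2 µL per condition spotted on 7H11 agar in triplicate, and wells at and one step above MIC fully plated. Colonies counted after 3–4 weeks at 37 °C. MBC is the lowest concentration giving >99% kill.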

[8] = Selectivity index, ratio of MIC for antibacterial activity against Mycobacterium tuberculosis H37Rv to the IC50 for inhibition of Mycobacterium tuberculosis H37Rv ATP synthase; type: toxicity
[9] = test system: Mycobacterium tuberculosis; assay: Anti-mycobacterial activity against Mycobacterium tuberculosis H37Ra infected in mouse RAW264.7 cells at 0.5 to 2 times MIC measured after 72 hrs by time-kill kinetic assay; type: functional, organism-based
Method in brief: (§1)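 RAW 264.7 macrophages infected with H37Ra-Lux at MOI 10 for 4 h in DMEM with 5% iFBS. Extracellular bacteria were removed with 200 µg/ml amikacin for 1 h, and cells reseeded at 5x10⁴/well. […] Cells were PBS-washed, lysed in 0.1% Triton X-100, and luminescence read with n-decanal at 24, 48 and 72 h.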

[10] = test system: Mycobacterium tuberculosis; assay: Anti-mycobacterial activity against Mycobacterium tuberculosis H37Ra.mScarlet+ infected in mouse RAW264.7 cells assessed as reduction in bacterial load at 4 uM incubated for 72 hrs by 488-I Phalloidin/DAPI staining based microscopic analysis relative to control; type: functional; design: scale not given: the % may be the effect or the level left
Method in brief: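 RAW 264.7 cells infected with H37Ra.mScarlet⁺, seeded on coverslips at 5x10⁵ cells/ml, and treated with compound at 0.5% final DMSO; infected cells with 0.5% DMSO as control. At 72 h cells were PBS-washed and fixed in 4% paraformaldehyde. Actin stained with phalloidin 488 (1:1000, 15 min) and nuclei with 1 µg/ml DAPI (5 min). Imaged by fluorescence microscopy at 63x.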

[11] = test system: Mycobacterium tuberculosis; assay: Anti-mycobacterial activity against Mycobacterium tuberculosis H37Ra infected in mouse RAW264.7 cells at 0.5 times MIC measured after 24 hrs by time-kill kinetic assay; type: functional, organism-based; method in brief: as §1
[12] = test system: Mycobacterium tuberculosis; assay: Antibacterial activity against wild type Mycobacterium tuberculosis H37Ra incubated for 7 days by resazurin staining based microtiter assay; type: functional; details: 168 h, time 7 day
Method in brief: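 Resazurin microtiter assay on H37Ra atpB K179N mutants and wild type, using exponential cultures diluted to OD 0.02. 3-fold serial dilution from 10 µM (0.002–10 µM), in triplicate. After 7 days, 0.02% resazurin added for 24 h, then fluorescence read (ex 530/em 590 nm). MIC taken from four-parameter variable-slope nonlinear regression.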

[13] = test system: Mycobacterium tuberculosis; assay: Anti-mycobacterial activity against Mycobacterium tuberculosis H37Ra infected in mouse RAW264.7 cells at 0.5 to 2 times MIC measured after 24 hrs by time-kill kinetic assay; type: functional, organism-based; method in brief: as §1
[14] = Stability of compound; type: physicochemical
[15] = Mycobacterium tuberculosis, H37Ra, 168 h, read-out: MIC
[16] = Mycobacterium tuberculosis, H37Ra, read-out: MBC

Row | Compound | MIC [1, 15] [µM] | CC50 at 72 h [2] [µM] | logP [3] | also measured
1 | O=c1c(NCc2ccccn2)c(N2CCNCC2)c1=O | > 64 | > 64 | -0.21 | 
2 | O=c1c(NCc2ccccn2)c(Nc2nc3cc([N+](=O)[O-])ccc3o2)c1=O | > 64 | > 64 | 1.55 | 
3 | O=c1c(NCc2ccccn2)c(N2CCN(c3ccccc3)CC2)c1=O | > 64 | 26.2 | 2.06 | 
4 | Cc1ccc2nc(Nc3c(NCc4ccccn4)c(=O)c3=O)oc2c1 | > 64 | > 64 | 2.13 | 
5 | CCCNc1c(NCc2ccccn2)c(=O)c1=O | > 64 | > 64 | 0.82 | 
6 | C#CCNc1c(NCc2ccccn2)c(=O)c1=O | > 64 | > 64 | 0.17 | 
7 | O=c1c(NCc2ccccc2)c(NCc2ccccn2)c1=O | > 64 | > 64 | 1.67 | 
8 | CC/C(=C(\c1ccccc1)c1ccc(OCCN(C)C)cc1)c1ccccc1 [TAMOXIFEN] |  | 5.03 |  | 
9 | O=c1c(NCc2ccccn2)c(-c2ccc(N3CCOCC3)cc2)c1=O |  | > 64 |  | MIC [4]: 0.5 µM (≈ 0.175 µg/mL); IC50 [5]: 0.03 µM; MIC [1]: 0.77 µM (≈ 0.269 µg/mL); fractional inhibitory concentration index (FICI) [6]: 0.37; MBC [7]: 0.4 µM (≈ 0.14 µg/mL); Selectivity Index [8]: > 1000; Activity [9]: inactive
10 | O=c1c(NCc2ccccn2)c(Nc2nc3ccc([N+](=O)[O-])cc3o2)c1=O | > 64 | > 64 | 1.55 | 
11 | O=c1c(NCc2ccccn2)c(-c2ccc(C3CCCCC3)cc2)c1=O | > 64 | > 64 | 4.45 | 
12 | O=c1c(NCc2ccccn2)c(-c2ccc(N3CCCCC3)cc2)c1=O | 2.56 (≈ 0.889 µg/mL) | > 64 | 3.29 | fractional inhibitory concentration index (FICI) [6]: 0.29; Activity [10]: 80%; MBC [7, 16]: 1.2 µM (≈ 0.417 µg/mL); Activity [11]: Active; Activity [9]: inactive
13 | O=c1c(NCc2ccccn2)c(Nc2nc3ccccc3o2)c1=O | > 64 | > 64 | 1.61 | 
14 | O=c1c(NCc2ccccn2)c(Nc2ccccc2)c1=O | 15.1 (≈ 4.23 µg/mL) | > 64 | 1.58 | 
15 | O=c1c(NCc2ccccn2)c(Nc2nc3ccc(Cl)cc3o2)c1=O | > 64 | > 64 | 2.22 | 
16 | CCCCCCNc1c(NCc2ccccn2)c(=O)c1=O | > 64 | > 64 | 2.16 | 

Row | Compound | MIC [1, 15] [µM] | CC50 at 72 h [2] [µM] | logP [3] | also measured
17 | COc1nc2ccc(Br)cc2cc1[C@@H](c1ccccc1)[C@@](O)(CCN(C)C)c1cccc2ccccc12 [BEDAQUILINE] | 0.05 (≈ 0.0278 µg/mL) |  |  | MIC [12]: 0.1 µM (≈ 0.0556 µg/mL); MBC [7, 16]: 0.03 µM (≈ 0.0167 µg/mL)
18 | COc1ccc(-c2c(NCc3ccccn3)c(=O)c2=O)cc1 | 6.59 (≈ 1.94 µg/mL) | > 64 | 2.18 | Activity [13]: inactive; fractional inhibitory concentration index (FICI) [6]: 0.63; MBC [7, 16]: 8 µM (≈ 2.35 µg/mL); Activity [9]: inactive
19 | O=c1c(NCc2ccccn2)c(N2CCCCC2)c1=O | > 64 | > 64 | 1.18 | 
20 | O=c1c(NCc2ccccn2)c(-c2ccc(F)cc2)c1=O | 14.9 (≈ 4.21 µg/mL) | > 64 | 2.48 | MBC [7, 16]: > 100 µM
21 | Cc1ccc2oc(Nc3c(NCc4ccccn4)c(=O)c3=O)nc2c1 | > 64 | > 64 | 2.13 | 
22 | O=c1c(NCc2ccccn2)c(NC2CCCCC2)c1=O | > 64 | > 64 | 1.74 | 
23 | O=c1c(NCc2ccccn2)c(N2CCC(c3ccccc3)CC2)c1=O | > 64 | 7.47 | 2.6 | 
24 | O=c1c(NCc2ccccn2)c(-c2ccc(N3CCNCC3)cc2)c1=O | 19.9 (≈ 6.93 µg/mL) | > 64 | 1.91 | MBC [7, 16]: 64 µM (≈ 22.3 µg/mL)
25 | O=c1c(NCCCBr)c(NCc2ccccn2)c1=O | > 64 | > 64 | 0.85 | 
26 | COc1ccc(/C=C2/S/C(=N/N=C/c3ccccc3O)NC2=O)cc1 |  |  |  | MIC90 ([4]; Mycobacterium tuberculosis, H37Rv): 0.5 µg/mL (≈ 1.41 µM)
27 | O=c1c(NCc2ccccn2)c(Nc2cc(C3CC3)n[nH]2)c1=O | > 64 | > 64 | 0.89 | 
28 | O=c1c(NCc2ccccn2)c(N2CCOCC2)c1=O | > 64 | > 64 | 0.11 | 
29 | O=c1c(NCc2ccccn2)c(Nc2nc3cc(Cl)ccc3o2)c1=O | > 64 | > 64 | 2.22 | 
30 | O=c1c(NCc2ccccn2)c(NC2CCCCCCC2)c1=O | > 64 | > 64 | 2.63 | 
31 | O=c1c(NCc2ccccn2)c(-c2ccc(N3CCSCC3)cc2)c1=O | 0.9 (≈ 0.329 µg/mL) | > 64 | 2.8 | fractional inhibitory concentration index (FICI) [6]: 0.48; Stability [14]: Unstable; MBC [7, 16]: 1.2 µM (≈ 0.439 µg/mL); Activity [9]: inactive
32 | O=c1c(NCc2ccccn2)c(-c2ccc(C3CCNCC3)cc2)c1=O | > 64 | > 64 | 2.44 | 
